Experimental data: paper PMC6945491 (Biomaterials, 2019)

Columns and labels:
HIV-1ADA [1] = assay: EC50 by HIV-1 RT activity in infected MDM; type: cell-based; conditions: Human immunodeficiency virus 1, 240 h, read-out: EC50 (RT activity)
Outline: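 Human MDM (80,000 cells/well) pretreated 60 min with test compound or parent drug. Infected with HIV-1ADA at MOI 0.1 for 4 h, then cultured 10 days at the same drug concentration with half-medium changes every other day. Supernatant RT activity measured on day 10. EC50 fitted by sigmoidal 4-point logarithmic regression; triplicate.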

MDM = assay: Drug uptake and 3TC-TP formation in MDM; type: cell-based, human; conditions: 100 μM, over 24 h
Outline: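 Human monocytes differentiated 7–10 days in DMEM with 10% heat-inactivated pooled human serum and 1,000 U/ml M-CSF at 37°C, 5% CO2. MDM exposed to 100 μM nanoformulated prodrug or parent drug. At sampling, cells washed twice in PBS, scraped, counted and pelleted. Pellets extracted in methanol with sonication, then drug measured by LC-MS/MS. 3TC-TP quantified by an established protocol. Triplicate.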

[2] = Pharmacokinetics and biodistribution in rats; conditions: single IM 75 mg/kg, after one day, limit of quantitation, data not shown
HIV-1NL4–3-eGFP = assay: EC50 by HIV-1 RT activity in infected CEM-CD4+ T cells; type: cell-based; conditions: Human immunodeficiency virus 1, T-cell, 240 h, read-out: EC50 (RT activity)
HIV-1ADA [3] = assay: Long-term antiretroviral efficacy in MDM; type: cell-based; conditions: 8 h 100 μM, HIV-1ADA challenge
Outline: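 MDM loaded 8 h with 100 μM test compound or parent drug, washed with PBS and kept drug-free with half-medium exchanges every other day. Challenged with HIV-1ADA (MOI 0.1) at days 1–30 after loading, then virus medium replaced. Ten days later medium RT activity was expressed as % of infected untreated cells. Cells fixed in 4% paraformaldehyde and HIV-1 p24 immunostained.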

SMILES: Nc1ccn([C@H]2CS[C@@H](CO)O2)c(=O)n1 [3TC, 2’,3’-Dideoxy-3’-Thiacytidine]
- EC50 (HIV-1ADA [1]): 19.4 nM
- intracellular drug concentration (MDM): < 0.5 μg/10^6 cells
- drug levels in plasma and tissues [2]: ≤ 0.05 ng/mL
- EC50 (HIV-1NL4–3-eGFP): 35.4 nM
- time of viral breakthrough after treatment (HIV-1ADA [3]): within one day
